Experimental data as given in ChEMBL document CHEMBL1150363, “Synthesis, ligand-receptor modeling studies and pharmacological evaluation of novel 4-modified-2-aryl-1,2,4-triazolo[4,3-a]quinoxalin-1-one derivatives as potent and selective human A3 adenosine receptor antagonists” (Bioorg Med Chem, 2008).

What was measured:
Adenosine receptor A2a [1] = target: T1, Adenosine receptor A2a (Homo sapiens, UniProt P29274); experiment: Displacement of [3H]NECA from human cloned adenosine A2A receptor expressed in CHO cells
T1 sequence (P29274 whole entry): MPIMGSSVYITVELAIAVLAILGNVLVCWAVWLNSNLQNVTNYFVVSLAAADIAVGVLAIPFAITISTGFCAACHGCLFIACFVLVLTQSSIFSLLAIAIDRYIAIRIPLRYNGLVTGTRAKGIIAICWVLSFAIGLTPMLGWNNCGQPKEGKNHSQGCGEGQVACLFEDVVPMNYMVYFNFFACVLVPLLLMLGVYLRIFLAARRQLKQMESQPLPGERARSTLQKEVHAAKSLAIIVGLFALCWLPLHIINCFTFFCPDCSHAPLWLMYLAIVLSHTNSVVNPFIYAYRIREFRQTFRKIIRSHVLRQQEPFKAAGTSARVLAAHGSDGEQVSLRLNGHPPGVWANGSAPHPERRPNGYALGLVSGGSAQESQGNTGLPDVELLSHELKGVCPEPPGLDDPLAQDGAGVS

[2] = Displacement of [3H]CGS21680 from adenosine A2A receptor in bovine brain membrane; type: cell membranes, Bos taurus
Adenosine receptor A3 = target: T2, Adenosine receptor A3 (Homo sapiens, UniProt P0DMS8); experiment: Displacement of [125I]AB-MECA from human cloned adenosine A3 receptor expressed in CHO cells; type: cell-based
T2 sequence (P0DMS8 whole entry): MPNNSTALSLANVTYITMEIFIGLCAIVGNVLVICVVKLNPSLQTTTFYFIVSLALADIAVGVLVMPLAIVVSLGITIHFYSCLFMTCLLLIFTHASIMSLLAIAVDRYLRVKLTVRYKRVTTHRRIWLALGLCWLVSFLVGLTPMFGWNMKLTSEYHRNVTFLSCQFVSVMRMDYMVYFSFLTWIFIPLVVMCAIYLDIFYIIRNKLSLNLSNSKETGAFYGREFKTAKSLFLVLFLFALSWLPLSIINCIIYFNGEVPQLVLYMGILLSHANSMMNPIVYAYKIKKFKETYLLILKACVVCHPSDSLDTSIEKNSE
How it was run: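 CHO cells stably expressing hA3. IC50 by non-linear regression over five displacer concentrations in triplicate, converted to Ki by Cheng-Prusoff. Ki values are means of four assays.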

Adenosine receptor A1 [3] = target: T3, Adenosine receptor A1 (Bos taurus, UniProt P28190); experiment: Displacement of [3H]DPCPX from adenosine A1 receptor in bovine brain membrane
T3 sequence (P28190 whole entry): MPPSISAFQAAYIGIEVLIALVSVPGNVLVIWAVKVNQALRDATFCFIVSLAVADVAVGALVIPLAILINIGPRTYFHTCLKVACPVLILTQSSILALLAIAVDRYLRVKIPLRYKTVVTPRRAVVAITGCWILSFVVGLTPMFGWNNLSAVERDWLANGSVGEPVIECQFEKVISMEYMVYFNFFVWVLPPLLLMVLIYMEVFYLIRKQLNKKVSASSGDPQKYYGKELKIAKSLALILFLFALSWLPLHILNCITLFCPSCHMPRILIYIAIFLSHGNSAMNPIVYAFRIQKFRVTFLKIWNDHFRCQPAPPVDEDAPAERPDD

Adenosine receptor A1 [4] = target: T4, Adenosine receptor A1 (Homo sapiens, UniProt P30542); experiment: Displacement of [3H]DPCPX from human cloned adenosine A1 receptor expressed in CHO cells
T4 sequence (P30542 whole entry): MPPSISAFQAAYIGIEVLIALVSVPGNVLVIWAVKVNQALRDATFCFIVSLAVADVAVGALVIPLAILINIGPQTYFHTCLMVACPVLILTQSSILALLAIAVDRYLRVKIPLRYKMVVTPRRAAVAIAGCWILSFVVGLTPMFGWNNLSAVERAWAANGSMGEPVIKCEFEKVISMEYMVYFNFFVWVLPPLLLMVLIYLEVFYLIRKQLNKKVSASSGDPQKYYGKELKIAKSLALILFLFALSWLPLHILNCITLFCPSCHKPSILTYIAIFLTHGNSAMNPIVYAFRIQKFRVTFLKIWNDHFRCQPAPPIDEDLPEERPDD

[5] = target: T5, Adenosine receptor A1 (Bos taurus) (UniProt P28190); experiment: Displacement of [125I]DPCPX from adenosine A1 receptor in bovine brain membrane at 10 uM; type: cell membranes; details: in the assay text read “[3H]DPCPX” for “[125I]DPCPX”
T5 sequence (whole entry): T3 sequence (P28190 whole entry)
How it was run: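 Bovine cerebral cortical membranes, [3H]DPCPX (Kd 0.3 nM). IC50 from five displacer concentrations in triplicate, Ki by Cheng-Prusoff, means of four assays. Single-point data are % inhibition of specific binding at 10 µM.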

Bos taurus = species on record: Bos taurus; experiment: Displacement of [3H]CGS21680 from adenosine A2A receptor in bovine brain membrane at 10 uM; type: cell membranes
How it was run: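 Bovine striatal membranes, [3H]CGS 21680 (Kd 14 nM). Five displacer concentrations in triplicate, non-linear regression IC50, Cheng-Prusoff Ki, four assays. Single-point data are % inhibition at 10 µM.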

Adenosine receptor A2a [6] = target: T1, Adenosine receptor A2a; experiment: Displacement of [125I]NECA from human adenosine A2A receptor expressed in CHO cells at 10uM; type: cell-based; details: in the assay text read “[3H]NECA” for “[125I]NECA”
How it was run: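 hA2A stably expressed in CHO cells. Radioligand [3H]NECA (Kd 30 nM). Percentage inhibition of specific binding measured at 10 µM.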

[7] = target: T6, Adenosine receptor A3 (Homo sapiens) (UniProt P0DMS8); experiment: Displacement of [125I]AB-MECA from human cloned adenosine A3 receptor expressed in CHO cells at 1 uM; type: cell-based
T6 sequence (whole entry): T2 sequence (P0DMS8 whole entry)
How it was run: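 CHO cells stably expressing hA3. Displacement of [125I]AB-MECA (Kd 1.4 nM). IC50 by non-linear regression over five displacer concentrations in triplicate, converted to Ki by Cheng-Prusoff. Ki values are means of four assays. Single-point data are % inhibition of specific binding at 1 µM.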

[8] = target: T7, Adenosine receptor A1 (Homo sapiens) (UniProt P30542); experiment: Displacement of [3H]DPCPX from human cloned adenosine A1 receptor expressed in CHO cells at 10 uM
T7 sequence (whole entry): T4 sequence (P30542 whole entry)

Row | SMILES | Ki (Adenosine receptor A2a [1]) | Ki [2] | Ki (Adenosine receptor A3) | Ki (Adenosine receptor A1 [3]) | Ki (Adenosine receptor A1 [4]) | Activity [5] | Activity (Bos taurus) | Activity (Adenosine receptor A2a [6]) | Activity [7] | Activity [8]
1 | O=C(NCc1ccccc1)Nc1nc2ccccc2n2c(=O)n(-c3ccccc3)nc12 | 0.158 µM | 0.173 µM | 0.0835 µM | 0.0041 µM | 0.0123 µM | – | – | – | – | –
2 | O=C(Nc1cccc(I)c1)Nc1nc2ccccc2n2c(=O)n(-c3ccccc3)nc12 | – | 1.8 µM | 0.953 µM | 0.359 µM | – | – | – | – | – | –
3 | O=C(Nc1nc2ccccc2n2c(=O)n(-c3ccccc3)nc12)c1ccncc1 | 0.188 µM | 0.812 µM | 0.0061 µM | 0.057 µM | 2.38 µM | – | – | – | – | –
4 | COc1ccc(-n2nc3c(N(S(C)(=O)=O)S(C)(=O)=O)nc4ccccc4n3c2=O)cc1 | – | – | 0.387 µM | – | – | 6.2% | 17% | – | – | –
5 | O=C(NC(=O)c1ccccc1)Nc1nc2ccccc2n2c(=O)n(-c3ccccc3)nc12 | – | 0.379 µM | 1.3 µM | 0.101 µM | – | – | – | – | – | –
6 | O=C(Nc1nc2c([N+](=O)[O-])cccc2n2c(=O)n(-c3ccccc3)nc12)c1ccncc1 | – | – | – | – | – | 37.5% | 22% | – | 0% | –
7 | O=c1n(-c2ccccc2)nc2c(NS(=O)(=O)c3ccccc3)nc3ccccc3n12 | – | – | 0.0322 µM | 0.157 µM | – | – | 35% | 27% | – | 0%
8 | O=C(Nc1nc2ccccc2n2c(=O)n(-c3ccccc3)nc12)c1ccccc1 | – | – | – | – | – | – | 53% | – | – | –
9 | O=C(Nc1nc2ccccc2n2c(=O)n(-c3ccccc3)nc12)c1cccc(I)c1 | – | – | – | 0.473 µM | – | – | 35% | – | 36% | –
10 | CCCn1c(=O)c2[nH]c(C3CCCC3)nc2n(CCC)c1=O [1,3-DIPROPYL-8-CYCLOPENTYLXANTHINE [DPCPX]] | – | 0.337 µM | – | – | – | – | – | – | – | –
11 | O=c1n(-c2ccccc2)nc2c(NS(=O)(=O)c3ccccc3)nc3c([N+](=O)[O-])cccc3n12 | – | – | 0.1 µM | 0.21 µM | – | – | 25% | – | – | –
12 | O=C(NCc1ccccc1)Nc1nc2c([N+](=O)[O-])cccc2n2c(=O)n(-c3ccccc3)nc12 | – | – | 0.063 µM | 0.0046 µM | – | – | 46.5% | 20% | – | 4%
13 | CS(=O)(=O)Nc1nc2c([N+](=O)[O-])cccc2n2c(=O)n(-c3ccccc3)nc12 | – | – | – | 2.84 µM | – | – | 25% | – | 37% | –
14 | COC(=O)c1ccc(C(=O)Nc2nc3ccccc3n3c(=O)n(-c4ccccc4)nc23)cc1 | – | – | – | 0.106 µM | – | – | 36% | – | 41% | –
15 | CS(=O)(=O)Nc1nc2ccccc2n2c(=O)n(-c3ccccc3)nc12 | – | – | 1.43 µM | 0.164 µM | – | – | 32% | – | – | –

Continued, values first:

Row | Ki (Adenosine receptor A2a [1]) | Ki [2] | Ki (Adenosine receptor A3) | Ki (Adenosine receptor A1 [3]) | Ki (Adenosine receptor A1 [4]) | Activity [5] | Activity (Bos taurus) | Activity (Adenosine receptor A2a [6]) | Activity [7] | Activity [8] | SMILES
16 | – | – | 1.37 µM | – | – | 30.5% | 41% | – | – | – | COC(=O)c1ccc(C(=O)Nc2nc3ccccc3n3c(=O)n(-c4ccc(OC)cc4)nc23)cc1
17 | – | – | 0.493 µM | – | – | 6% | 0% | – | – | – | COc1ccc(-n2nc3c(NS(C)(=O)=O)nc4ccccc4n3c2=O)cc1
18 | – | – | 0.0022 µM | 4.7 µM | 2.7 µM | – | 16% | 23% | – | – | COc1ccc(-n2nc3c(NS(=O)(=O)c4ccccc4)nc4ccccc4n3c2=O)cc1
19 | 0.397 µM | – | 0.068 µM | 0.236 µM | 0.779 µM | – | 44% | – | – | – | COc1ccc(-n2nc3c(NC(=O)c4ccncc4)nc4ccccc4n3c2=O)cc1
20 | – | – | 0.065 µM | 0.0208 µM | 4.21 µM | – | 12% | 23% | – | – | COc1ccc(-n2nc3c(NC(=O)NCc4ccccc4)nc4ccccc4n3c2=O)cc1
21 | – | – | 0.021 µM | 0.055 µM | – | – | 19% | 10% | – | 46% | O=c1n(-c2ccccc2)nc2c(OCc3ccccc3)nc3ccccc3n12
22 | – | – | 0.0064 µM | – | – | 53% | 41% | 4% | – | 54% | COc1ccc(-n2nc3c(OCc4ccccc4)nc4ccccc4n3c2=O)cc1
